From ChEMBL document CHEMBL4732089, “Novel σ antagonists designed for tumor therapy: Structure - activity relationships of aminoethyl substituted cyclohexanes” (Eur J Med Chem, 2021)
pKi: −log10 of the molar value. Activity calls are given as the source filed them. The rule behind the calls is not given here.

Legend:
[1] = target: T1, Sigma intracellular receptor 2 (Rattus norvegicus, UniProt Q5U3Y7); experiment: Displacement of [3H]-di-o-tolylguanidine from sigma2 receptor in rat liver membrane incubated for 120 mins by liquid scintillation counting method relative to control; assay type: cell membranes
T1 sequence (Q5U3Y7 whole entry): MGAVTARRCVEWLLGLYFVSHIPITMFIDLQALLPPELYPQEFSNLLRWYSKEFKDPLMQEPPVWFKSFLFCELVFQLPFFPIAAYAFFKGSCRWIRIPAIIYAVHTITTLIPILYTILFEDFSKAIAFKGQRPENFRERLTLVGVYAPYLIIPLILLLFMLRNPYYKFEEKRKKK
In short: (§1)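 Competitive binding with [3H]di-o-tolylguanidine on rat liver membranes. Single-concentration values are % inhibition of radioligand binding at 1 µM test compound. Ki values are n = 3 (±SEM), except low-affinity compounds, which were measured once.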

[2] = target: Sigma non-opioid intracellular receptor 1 (Cavia porcellus, UniProt Q60492); experiment: Displacement of [3H]-pentazocine from sigma1 receptor in guinea pig brain membrane incubated for 120 mins by liquid scintillation counting method; assay type: cell membranes
Sigma non-opioid intracellular receptor 1, sequence (Q60492 whole entry): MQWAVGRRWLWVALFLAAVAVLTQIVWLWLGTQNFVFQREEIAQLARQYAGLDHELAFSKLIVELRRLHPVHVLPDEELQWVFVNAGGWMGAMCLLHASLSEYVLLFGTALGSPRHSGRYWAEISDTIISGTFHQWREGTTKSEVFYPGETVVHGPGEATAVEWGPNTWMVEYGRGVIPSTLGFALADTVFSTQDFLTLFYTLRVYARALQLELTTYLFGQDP

[3] = target: T2, Sigma intracellular receptor 2 (Rattus norvegicus) (UniProt Q5U3Y7); experiment: Displacement of [3H]-di-o-tolylguanidine from sigma2 receptor in rat liver membrane at 1 uM incubated for 120 mins by liquid scintillation counting method relative to control; assay type: cell membranes; in short: as §1
T2 sequence (whole entry): T1 sequence (Q5U3Y7 whole entry)

[4] = organism: Sus scrofa; experiment: Displacement of [3H]-MK-801 from NMDA receptor PCP binding site in pig brain cortex at 1 uM incubated for 150 mins by liquid scintillation counting method relative to control; assay type: tissue-based
[5] = system: DU-145; experiment: Antiproliferative activity against human DU145 cells assessed as reduction in cell viability at 10 uM incubated for 72 hrs by SRB assay; assay type: functional, cell-based
In short: (§2)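 Cells from ATCC were grown in RPMI 1640 with 10% FBS, glutamine and penicillin-streptomycin. Seeding was 1×10^3 (lung) or 2×10^3 (prostate) cells/well. After 24 h, compounds were added at 10 µM for 72 h. Cells were fixed with 10% TCA and stained with sulforhodamine B for 30 min. Dye was solubilized in Tris base and OD read at 510 nm. Results are expressed as % of DMSO-treated cells.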

[6] = Selectivity for sigma1 receptor in guinea pig brain membrane over sigma2 receptor in rat liver membrane; assay type: cell membranes
[7] = Drug metabolism in mouse liver microsomes assessed as metabolite 2-((1R,3S)-3-phenylcyclohexyl)ethanamine formation measured after 90 mins in presence of NADPH by LC-MS analysis; assay type: ADME, Microsome; settings: 1.5 h
In short: (§3)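 Incubation with mouse liver microsomes and NADPH for 90 min at 37 °C. Metabolites were identified by LC-MS with collision-induced dissociation.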

[8] = n-octanol/aqueous buffer distribution coefficient, log D of compound at pH 7.4 by LC-MS analysis; assay type: physicochemical
In short: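 Micro shake-flask method using 20 mM MOPS buffer pH 7.4 and n-octanol, mutually pre-saturated for 24 h. DMSO was kept below 1%. Three buffer:octanol volume ratios (1:1, 1:2, 2:1) were each run three times (n = 9). Tubes were vortexed 2 min and centrifuged 10 min at 20 °C. The aqueous layer was quantified by LC-MS against a matrix-matched calibration, and logD calculated from that concentration.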

[9] = Drug metabolism in mouse liver microsomes assessed as metabolite 4-((1S,3R)-3-(2-(benzylamino)ethyl)cyclohexyl)benzene-1,2-diol formation measured after 90 mins in presence of NADPH by LC-MS analysis; assay type: ADME, Microsome; settings: 1.5 h; in short: as §3
[10] = Metabolic stability in mouse liver microsomes assessed as parent compound remaining measured after 90 mins in presence of NADPH
[11] = system: PC-3; experiment: Antiproliferative activity against human PC-3 cells assessed as reduction in cell viability at 10 uM incubated for 72 hrs by SRB assay; assay type: functional, cell-based
In short: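 PC3 prostate cancer cells grown adherent in RPMI 1640 with 2% glutamine, 10% FBS and 1% penicillin-streptomycin. Seeded at 2 × 10^3 cells/well; compound added at 10 µM 24 h later for 72 h. Cells fixed in 10% TCA, stained with sulforhodamine B 30 min, washed with 1% acetic acid, dye solubilised in Tris base, OD read at 510 nm; viability given as % of DMSO-treated cells.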

[12] = target: Sigma non-opioid intracellular receptor 1 (Rattus norvegicus) (UniProt Q9R0C9); experiment: Antagonist activity at sigma1 receptor in rat PC12 cells assessed as reduction in opipramol activity by measuring increase in Ca2+-influx at 10 nM measured after 30 mins in presence of KCl by Fura2AM dye based fluorescence microscopic analysis relative to control; assay type: cell-based; set-up: scale not given: the % may be the effect or the level left
Sigma non-opioid intracellular receptor 1 (Rattus norvegicus), sequence (Q9R0C9 whole entry, the tested form may be a part): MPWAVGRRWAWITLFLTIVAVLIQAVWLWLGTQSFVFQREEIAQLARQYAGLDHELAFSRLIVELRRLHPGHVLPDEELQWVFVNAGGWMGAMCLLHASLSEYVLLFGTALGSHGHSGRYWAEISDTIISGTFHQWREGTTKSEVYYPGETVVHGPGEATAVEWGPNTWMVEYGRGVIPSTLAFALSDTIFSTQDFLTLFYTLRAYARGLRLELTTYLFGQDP
In short: (§4)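 Single PC12 cells loaded with 0.5 µM fura-2-AM plus 0.01% Pluronic F-127, 30 min, 37 °C, in HEPES saline pH 7.4 (138 mM NaCl, 6 mM KCl, 2 mM CaCl2). Cells were then washed 30 min and perfused. Test compounds were at 10 nM, and Ca2+ influx was triggered with KCl. Excitation was at 340/380 nm and emission at 510 nm. The F340/F380 ratio was calibrated with KD 224 nM. 10–20 cells per slide, ≥5 independent experiments.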

[13] = target: Sigma non-opioid intracellular receptor 1 (Rattus norvegicus) (UniProt Q9R0C9); experiment: Agonist activity at sigma1 receptor in rat PC12 cells assessed as reduction in KCl-induced Ca2+ influx at 10 nM measured after 30 mins by Fura2AM dye based fluorescence microscopic analysis; assay type: cell-based; settings: PC-12; in short: as §4
[14] = system: NCI-H441; experiment: Antiproliferative activity against human NCI-H441 cells assessed as reduction in cell viability at 10 uM incubated for 72 hrs by SRB assay; assay type: functional, cell-based; in short: as §2
[15] = system: CWR22R; experiment: Antiproliferative activity against human 22Rv1 cells assessed as reduction in cell viability at 10 uM incubated for 72 hrs by SRB assay; assay type: functional, cell-based; in short: as §2
[16] = system: NCI-H522; experiment: Antiproliferative activity against human NCI-H522 cells assessed as reduction in cell viability at 10 uM incubated for 72 hrs by SRB assay; assay type: functional, cell-based; in short: as §2
[17] = system: NCI-H358; experiment: Antiproliferative activity against human NCI-H358 cells assessed as reduction in cell viability at 10 uM incubated for 72 hrs by SRB assay; assay type: functional, cell-based; in short: as §2

Compound	pKi [1]	pKi [2]	inhibition [4]	Activity [5]	other results
NCC[C@@H]1CCC[C@@H](c2ccccc2)C1	–	7.37	15%	–	inhibition [3]: 43%
CN(C)CC[C@@H]1CCC[C@H](c2ccccc2)C1	7.12	7.85	–	–	–
NCC[C@H]1CCC[C@@H](c2ccccc2)C1	–	6.86	14%	–	inhibition [3]: 24%
NCC[C@@H]1CCC[C@H](c2ccccc2)C1	–	6.78	11%	–	inhibition [3]: 38%
NCC[C@H]1CCC[C@H](c2ccccc2)C1	–	6.22	31%	–	inhibition [3]: 60%
CCCN(CCC)CCc1ccc(OC)c(OCCc2ccccc2)c1	–	–	–	–	Activity [11]: Active
c1ccc(CNCC[C@@H]2CCC[C@@H](c3ccccc3)C2)cc1 [listing 2 of 2 here]	–	–	–	inactive	Selectivity ratio [6]: 35
c1ccc(CNCC[C@@H]2CCC[C@H](c3ccccc3)C2)cc1 [listing 2 of 2 here]	–	–	–	Active	–
c1ccc([C@H]2CCC[C@@H](CCN3CCN(c4ccccc4)CC3)C2)cc1 (relative stereo)	6.93	7.80	0%	inactive	–
c1ccc(CNCC[C@@H]2CCC[C@@H](c3ccccc3)C2)cc1 (relative stereo) [listing 2 of 2 here]	–	–	31%	–	Activity ([12]; PC-12, filed as antagonist): 100%; Activity [13]: inactive
c1ccc(CNCC[C@@H]2CCC[C@H](c3ccccc3)C2)cc1 (relative stereo) [listing 2 of 2 here]	–	–	11%	Active	Activity ([12]; PC-12): inactive; Activity [14]: Active; Activity [11]: Active; Activity [15]: Active; Activity [16]: Active; Activity [13]: inactive; Activity [17]: Active

Now from value to compound, other results behind:

pKi [1]	pKi [2]	inhibition [4]	Compound	Activity [5]	other results
6.81	8.00	–	CN(C)CC[C@H]1CCC[C@@H](c2ccccc2)C1	–	–
7.24	8.74	–	c1ccc(CNCC[C@@H]2CCC[C@@H](c3ccccc3)C2)cc1 [listing 1 of 2 here]	–	–
7.33	8.89	–	c1ccc(CNCC[C@H]2CCC[C@@H](c3ccccc3)C2)cc1	Active	Selectivity ratio [6]: 35
7.31	9.21	–	c1ccc(CNCC[C@@H]2CCC[C@H](c3ccccc3)C2)cc1 [listing 1 of 2 here]	–	Drug metabolism [7]: Metabolite_Detected; logD [8]: 3.23; Drug metabolism [9]: Metabolite_Detected; remaining at 1.5 h [10]: 43%
7.34	8.85	–	c1ccc(CNCC[C@H]2CCC[C@H](c3ccccc3)C2)cc1	inactive	logD [8]: 3.34; Selectivity ratio [6]: 35
6.94	8.38	25%	CN(C)CCC1CCCC(c2ccccc2)C1 (mixture of isomers)	–	–
7.03	8.52	11%	c1ccc(CCCCNCCC2CCCC(c3ccccc3)C2)cc1 (mixture of isomers)	–	–
7.48	8.70	28%	c1ccc([C@@H]2CCC[C@@H](CCN3CCCC3)C2)cc1 (relative stereo)	–	Activity ([12]; PC-12, filed as antagonist): 100%; Activity [13]: inactive
6.57	8.62	–	c1ccc(CNCC[C@@H]2CCC[C@@H](c3ccccc3)C2)cc1 (relative stereo) [listing 1 of 2 here]	–	–
7.21	8.44	36%	c1ccc([C@H]2CCC[C@@H](CCN3CCCC3)C2)cc1 (relative stereo)	–	–
6.84	7.89	0%	c1ccc([C@H]2CCC[C@H](CCN3CCN(c4ccccc4)CC3)C2)cc1 (relative stereo)	inactive	–
6.89	8.74	–	c1ccc(CNCC[C@@H]2CCC[C@H](c3ccccc3)C2)cc1 (relative stereo) [listing 1 of 2 here]	–	–
